Test results: ChEMBL document CHEMBL2424620, “β2-Adrenoceptor agonists in the regulation of mitochondrial biogenesis” (Bioorg Med Chem Lett, 2013)
Calls of active or inactive are those of the source. No cut-off for these calls is given here.

Columns and labels:
[1] = system: RPT; assay: Induction of Mitochondrial biogenesis in rabbit RPT cells at 10 to 3000 nM after 24 hrs by FCCP-OCR assay relative to control; type: functional, cell-based; conditions: Oryctolagus cuniculus
Summary of the method: (§1)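 Primary cultures of rabbit renal proximal tubule cells, grown under improved conditions favouring aerobic respiration, were exposed to compound (10–3,000 nM) for 24 h. FCCP-uncoupled oxygen consumption rate was then read on a Seahorse XF-96. Plates included vehicle (DMSO <0.5%), SRT1720 10 μM positive control and blanks. Results are expressed as a ratio or percent fold change versus DMSO, mean ± s.e.m., N=4. A ratio >1.15 was classed as MB.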

[2] = system: RPT; assay: Induction of Mitochondrial biogenesis in rabbit RPT cells after 24 hrs by FCCP-OCR assay relative to control; type: functional, cell-based; conditions: Oryctolagus cuniculus; summary of the method: as §1
[3] = molecular target: Beta-2 adrenergic receptor (Homo sapiens, UniProt P07550); assay: Binding affinity to beta-2 adrenergic receptor (unknown origin) at 1 to 10000 nM
Beta-2 adrenergic receptor, sequence (P07550 whole entry): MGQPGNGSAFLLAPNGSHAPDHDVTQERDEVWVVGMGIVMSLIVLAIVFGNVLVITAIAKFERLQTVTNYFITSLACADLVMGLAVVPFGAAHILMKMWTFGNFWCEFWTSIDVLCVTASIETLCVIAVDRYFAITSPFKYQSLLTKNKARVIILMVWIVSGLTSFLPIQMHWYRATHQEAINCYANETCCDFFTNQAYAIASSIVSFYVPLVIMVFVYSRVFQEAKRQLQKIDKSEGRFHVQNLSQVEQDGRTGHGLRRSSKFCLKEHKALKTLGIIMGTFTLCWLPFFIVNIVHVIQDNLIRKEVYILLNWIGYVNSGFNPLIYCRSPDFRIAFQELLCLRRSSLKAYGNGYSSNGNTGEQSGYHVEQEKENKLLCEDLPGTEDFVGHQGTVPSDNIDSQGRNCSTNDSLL

Row | Structure (SMILES) | Activity [1] | Activity [2] | Kd [3] [nM]
1 | CC(C)(C)NCC(O)c1cc(Cl)c(N)c(Cl)c1 (stereo unspecified) | inactive | – | –
2 | CC(C)(C)NCC(O)c1cc(O)cc(O)c1 (stereo unspecified) | – | Active | –
3 | CC(C)NCC(O)c1ccc(O)c(O)c1 (stereo unspecified) | inactive | – | –
4 | CC(Cc1ccc(O)cc1)NCC(O)c1cc(O)cc(O)c1 (stereo unspecified) | Active | – | –
5 | CNCCC(Oc1ccccc1OC)c1ccccc1 (stereo unspecified) | Active | – | –
6 | CNCC[C@@H](Oc1ccccc1C)c1ccccc1 | Active | – | –
7 | C[C@@H](NCCc1ccc(O)cc1)[C@@H](O)c1ccc(O)cc1 (relative stereo) [rel-RITODRINE] | – | Active | 0.501
8 | CCC(NC1CCCC1)C(O)c1ccc(O)c(O)c1 (stereo unspecified) [CYCLOPENTYLBUTANEPHARINE] | – | Active | 10
9 | CCC(NC(C)C)C(O)c1ccc(O)c(O)c1 (stereo unspecified) [ISOETHARINE] | inactive | – | 1000
10 | CC(C)NCC(O)c1cc(O)cc(O)c1 (stereo unspecified) [METAPROTERENOL] | – | Active | 501
11 | CCC(NC(C)C)C(O)c1ccc(O)c2[nH]c(=O)ccc12 (stereo unspecified) [PROCATEROL] | Active | – | 79.4
